RGS4 block = human RGS4 inhibition; P49798; HEK293 M3R/RGS4 inducible, Fluo-4 calcium flux; active compounds read high; triggered by carbachol at its EC20; B-score at 10 µM; 0.45% of 310,000 active; AID 463165;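 active = B-score, a plate-corrected calcium signal, over three deviations above library mean, with baseline fluorescence within five deviations of library mean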;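 also: RGS4 expression induced by doxycycline in cells with stable M3 receptor; B-score is computed from the integrated fluorescence ratio over baseline after carbachol; higher B-score means a larger calcium signal and so more RGS4 inhibition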
MrgX1 antag = antagonists of human MrgX1 receptor | B-score at 10 µM | MRGX1-HEK293 calcium flux, Fluo-4, BAM8-22 antagonism; active compounds read low | 1.3% of 310,000 active | AID 588676;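 active = calcium-response B-score plate-corrected more than 3 library SD below zero, starting fluorescence within 5 deviations, no agonist response on first addition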;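 also: peak minus trough fluorescence over baseline after final BAM8-22 challenge near maximal dose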
Target sequence (Q96LB2 whole entry, looked up): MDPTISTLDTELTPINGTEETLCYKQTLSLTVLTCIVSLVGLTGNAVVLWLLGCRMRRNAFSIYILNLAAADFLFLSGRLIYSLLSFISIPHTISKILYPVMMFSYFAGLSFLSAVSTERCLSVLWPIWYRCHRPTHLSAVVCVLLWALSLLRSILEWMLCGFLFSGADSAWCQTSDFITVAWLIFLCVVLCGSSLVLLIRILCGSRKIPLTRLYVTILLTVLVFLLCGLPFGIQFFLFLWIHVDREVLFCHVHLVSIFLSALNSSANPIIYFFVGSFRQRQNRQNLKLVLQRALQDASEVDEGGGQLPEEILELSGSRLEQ
MrgX1 ag = agonists of human MrgX1 receptor. Q96LB2. MrgX1-HEK293 cells, Fluo-4 calcium fluorescence, agonist mode; active compounds read high. B-score at 10 µM. 0.44% of 310,000 active. AID 588627;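 active = calcium response B-score plate-corrected fluorescence ratio at least 3 library SD, with starting fluorescence B-score inside 5 SD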
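Assay system: stable human MrgX1 HEK293 cell line. Quantity: 15,000 cells per well. Schedule: cells plated overnight, dye loaded 0.5 h 37 °C, 0.5 h room temperature. Detection: Fluo-4 NW calcium-flux fluorescence, kinetic read. Read-out basis: peak-minus-minimum fluorescence over baseline, converted to B scores. Control set: positive and negative control wells on each plate.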
RGS4 act = RGS4 potentiation or activation. HEK293 M3R/inducible RGS4, carbachol calcium flux Fluo4; active compounds read low. B-score at 10 µM. 0.92% of 310,000 active;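 active = B-score of the integrated calcium signal more than 4 SD below the library mean, with starting fluorescence not abnormally high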;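 also: negative B-score means reduced calcium response which marks RGS4 activation or potentiation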
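System: HEK293 FlpIn-TREx cells, stable M3R, doxycycline-inducible RGS4. Timing: overnight RGS4 induction, 30 min dye load 37 °C, 20 min compound RT. Also added: carbachol, ECmax concentration. Measured by: Fluo4 fluorescence kinetic imaging of calcium. Evaluation: integrated calcium ratio converted to B score.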
MrgX1 allo act = human MrgX1 positive allosteric modulation, primary screen | Q96LB2 | MrgX1-HEK293, Fluo-4 calcium flux, FDSS; active compounds read high | B-score at 10 µM | 0.63% of 310,000 active | AID 588675;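 active = plate-corrected calcium response at least 3 library SD above typical, normal starting fluorescence, not activating the receptor alone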;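 also: compound read alongside a low EC10 to EC30 dose of BAM8-22 agonist; peak minus trough fluorescence over baseline measured at the second addition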
MrgX1 ag reconf = confirmation of human MrgX1 receptor agonists; shares compounds with MrgX1 ag; MrgX1-HEK293, Fluo-4 calcium fluorescence, FDSS; activation, % at 10 µM; 78% of 600 active; AID 602412;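 active = calcium signal rise, corrected for plate position, at least 3 library SD high, with starting brightness within 5 such deviations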
HEK293 Ca flux = activity in parental HEK293 cells lacking MrgX1. shares compounds with MrgX1 antag. Fluo-4 calcium fluorescence, FDSS. fluorescence ratio F(max-min)/F0 at 10 µM. 2% of 4,000 active. AID 624111;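 active = duplicate-averaged calcium fluorescence ratio at least three times the standard deviation of buffer wells, a nonspecific response in parental cells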
HEK293 Ca counter = activity in parental HEK293 cells without MrgX1. shares compounds with MrgX1 antag. parental HEK293 calcium flux, Fluo-4 fluorescence ratio; active compounds read high. fluorescence ratio F(max-min)/F0 at 10 µM. 0.4% of 4,000 active. AID 624114;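 active = calcium fluorescence ratio, averaged over duplicates, at least 3 SD of the buffer-well ratio, meaning a nonspecific response in receptor-free cells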;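 also: untransfected parental HEK293 lacking MrgX1 used as counterscreen for MrgX1 allosteric activators; fluorescence change taken during the second addition on a kinetic imager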
HEK293 Ca cntr2 = counter-screen for MrgX1 activators: effect in parental HEK293 cells; shares compounds with MrgX1 antag; Fluo-4 calcium fluorescence (FDSS); active compounds read high; fluorescence ratio F(max-min)/F0 at 10 µM; 8.7% of 4,000 active; AID 624115;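 active = calcium fluorescence ratio at least three times the spread of buffer wells, meaning a non-specific response in parental cells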
* marks the source's active call; other numbers are inactive results; i = inactive; . = not tested or not shown. Sampled rows, rich in hits. Any-hit rate of the full collection: about 3.5%.

SMILES	RGS4 block	MrgX1 antag	MrgX1 ag	RGS4 act	MrgX1 allo act	MrgX1 ag reconf	HEK293 Ca flux	HEK293 Ca counter	HEK293 Ca cntr2
Cc1cc2c(c(=O)o1)C(CCC1CCCCC1)C(C#N)=C(N)O2 (centres undefined)	i	i	28*	i	i	i	i	i	i
Cc1cccc(C(=O)NC(=S)NNC(=O)c2ccccc2Cl)c1	i	i	105*	i	i	776%*	i	i	149*
Cc1ccc2nc(CSc3nc(C)cc(C)c3C#N)[nH]c2c1	i	i	i	i	i	.	.	.	.
CCOC(=O)c1[nH]c2ccc(F)cc2c1N=C(C)N(CC)CC	i	i	50*	i	i	116%*	i	i	i
O=C(OCc1ccc(F)cc1)c1ccc2c(c1)-c1ccccc1C2=O	i	i	i	i	i	.	.	.	.
CCOc1ccccc1CNC(=O)c1cc2oc3ccccc3c2n1C	i	i	i	i	i	.	.	.	.
CC(C)(CC(=O)O)CC(=O)N1CCN(c2nc3ccc(Cl)cc3s2)CC1	i	i	i	i	i	.	.	.	.
Cc1cc(N2CCOCC2)nc(N)n1	i	i	73*	i	i	275%*	i	i	78*
COc1cc(/C=C(\C#N)C(=O)c2c[nH]c3ccccc23)cc(OC)c1O	i	i	70*	i	i	461%*	i	i	105*
CCOc1cc(CNCc2ccccc2)ccc1OCc1ccc(Cl)cc1	i	i	i	i	i	.	.	.	.
CCN(CC)C(=O)c1sc(N)c(C#N)c1C	i	i	i	i	i	.	.	.	.
COc1ccccc1C(=O)NNC(=S)NC(=O)c1cc(OC)c(OC)c(OC)c1	i	i	101*	i	i	453%*	i	i	93*
CN(C)CCOc1ccc2c(c1)Sc1ccccc1CC2=O	i	i	55*	i	i	i	i	i	i
Cc1ccc(Nc2nc(-c3ccc(S(=O)(=O)N4CCCC4)cc3)cs2)cc1C	i	i	i	i	i	.	.	.	.
COc1ccc(N2CCN(c3ncnc4scc(-c5ccc(F)cc5)c34)CC2)cc1	i	i	i	i	i	.	.	.	.
COCCCn1c(N)c(-c2nc3ccccc3n2C)c2nc3ccccc3nc21	i	i	60*	i	i	249%*	i	i	87*
Cc1ccc(N/C(N)=N/c2nc(C)cc(C)n2)cc1	i	i	124*	i	i	432%*	i	i	97*
COc1ccccc1NC(=O)c1cc2ccccc2nc1C	i	i	i	i	i	.	.	.	.
Cc1ccc(NC(=O)c2ccc([N+](=O)[O-])cc2)cc1S(=O)(=O)N(C)C	i	i	i	i	i	.	.	.	.
O=C(CN1C(=O)NC2(CCCC2)C1=O)N1CCN(c2cccc(C(F)(F)F)c2)CC1	i	i	i	i	i	.	.	.	.
COc1ccc(CC(CC(=O)O)C(=O)Nc2ccc(Cl)c(Cl)c2)cc1 (centres undefined)	i	i	i	i	i	.	.	.	.
CCCOc1ccc(C(=O)NNC(=S)NC(=O)c2ccco2)cc1	i	i	146*	i	i	661%*	i	i	127*
CCc1nonc1NC(=O)COc1cc(C)c(Cl)c(C)c1	i	i	i	i	i	.	.	.	.
Cc1cc(Nc2ccc(Cl)cc2)nc(N)n1	i	i	35*	i	i	207%*	i	i	i
